ChEMBL document CHEMBL4265926, “Synthesis and antibacterial activity evaluation of novel biaryloxazolidinone analogues containing a hydrazone moiety as promising antibacterial agents” (Eur J Med Chem, 2018)
In brackets after ≈: the same amount, converted by molar mass.

Legend:
Staphylococcus aureus [1] = experiment: Antibacterial activity against Staphylococcus aureus ATCC 29213 by broth liquid microdilution method; type: functional
How it was run: (§1)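 Isolates were identified on an automated MicroScan WalkAway 96 system. Susceptibility was tested by broth microdilution following CLSI guidelines. MIC was taken as the lowest concentration giving complete inhibition of bacterial growth. S. aureus ATCC 29213 served as the control strain.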

Staphylococcus aureus [2] = experiment: Antibacterial activity against methicillin-resistant Staphylococcus aureus by broth liquid microdilution method; type: functional; how it was run: as §1
[3] = biological target: T1, MAO-A (amine oxidase [flavin-containing] A) (Homo sapiens, UniProt P21397); experiment: Inhibition of recombinant human MAOA expressed in baculovirus infected Sf9 insect cells at 30 uM using luciferin derived substrate pretreated for 15 mins followed by substrate addition and measured after 60 mins by luminescence assay relative to control; conditions: probe luciferin derived substrate
T1 sequence (P21397 whole entry): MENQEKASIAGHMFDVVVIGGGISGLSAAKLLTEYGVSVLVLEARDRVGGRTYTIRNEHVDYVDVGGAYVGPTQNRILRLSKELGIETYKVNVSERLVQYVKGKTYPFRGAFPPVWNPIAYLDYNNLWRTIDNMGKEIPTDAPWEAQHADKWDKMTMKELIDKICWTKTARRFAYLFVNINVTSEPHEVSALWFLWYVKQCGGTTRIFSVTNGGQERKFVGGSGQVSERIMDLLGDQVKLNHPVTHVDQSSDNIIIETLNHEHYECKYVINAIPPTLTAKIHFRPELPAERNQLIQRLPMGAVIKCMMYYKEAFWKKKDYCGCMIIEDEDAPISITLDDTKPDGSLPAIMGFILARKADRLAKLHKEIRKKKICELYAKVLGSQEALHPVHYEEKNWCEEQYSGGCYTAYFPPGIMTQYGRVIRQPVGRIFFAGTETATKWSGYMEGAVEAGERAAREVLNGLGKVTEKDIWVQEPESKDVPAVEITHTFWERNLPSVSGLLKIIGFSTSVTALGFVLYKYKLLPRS
How it was run: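 Human recombinant MAO-A with MAO-Glo luminescent kit. Compounds in DMSO (final 1% DMSO) preincubated with enzyme 15 min at room temperature, then luciferin derivative substrate added and reacted 60 min at room temperature. Luciferase detection reagent added for 20 min before luminescence read. Buffer replacing enzyme served as 100% inhibition control and DMSO as no-inhibition control; percent inhibition calculated against both.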

[4] = Intrinsic clearance in human liver microsomes at 1.5 uM pretreated for 5 mins followed by NADPH addition measured after 5 to 45 mins by LC-MS analysis; type: ADME, microsome; conditions: read-out: CLH
How it was run: (§2)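 Human liver microsomes with 1.5 µM compound in a 0.75 mg/mL microsome mix were pre-warmed at 37 °C for 5 min. Reaction started with NADPH (6 mM stock). Samples were quenched with acetonitrile plus internal standard at 0, 5, 15, 30 and 45 min, then read by LC/MS, in duplicate. T1/2 = ln(2)/k from the log-linear slope; Clint derived from T1/2; % remaining read at 45 min.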

Staphylococcus aureus [5] = experiment: Antibacterial activity against methicillin-resistant Staphylococcus aureus clinical isolates by broth liquid microdilution method; type: functional; how it was run: as §1
Staphylococcus aureus [6] = experiment: Potency index, ratio of linezolid MIC to test compound MIC for Staphylococcus aureus ATCC 29213; type: functional
How it was run: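 MIC by broth microdilution per CLSI guidelines, taken as the lowest concentration giving complete growth inhibition; isolates identified on MicroScan WalkAway 96; S. aureus ATCC29213 used as control strain. Index expressed as linezolid MIC divided by test compound MIC.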

Enterococcus faecium [7] = experiment: Antibacterial activity against vancomycin-resistant Enterococcus faecium clinical isolates by broth liquid microdilution method; type: functional; how it was run: as §1
Staphylococcus aureus [8] = experiment: Potency index, ratio of linezolid MIC to test compound MIC for methicillin-sensitive Staphylococcus aureus; type: functional
Enterococcus faecalis [9] = experiment: Antibacterial activity against linezolid-resistant Enterococcus faecalis clinical isolates by broth liquid microdilution method; type: functional; how it was run: as §1
Enterococcus faecalis [10] = experiment: Antibacterial activity against linezolid-resistant Enterococcus faecalis by broth liquid microdilution method; type: functional; how it was run: as §1
[11] = Half life in human liver microsomes at 1.5 uM in presence of NADPH by LC-MS analysis; type: ADME, microsome; how it was run: as §2
Enterococcus faecium [12] = experiment: Antibacterial activity against vancomycin-resistant Enterococcus faecium by broth liquid microdilution method; type: functional; how it was run: as §1
Staphylococcus aureus [13] = experiment: Antibacterial activity against methicillin-sensitive Staphylococcus aureus clinical isolates by broth liquid microdilution method; type: functional; how it was run: as §1
HepG2 = experiment: Cytotoxicity against human HepG2 cells after 48 hrs by MTT assay; type: cell-based; conditions: HepG2, 48 h
How it was run: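 HepG2 cells grown in RPMI1640 with 10% FBS; about 4×10⁴ cells per well seeded in MEM, incubated 24 h at 37 ℃ in 5% CO₂, then exposed to compounds at indicated final concentrations for 48 h. MTT added (final 0.5 mg/mL) for 4 h at 37 ℃, formazan dissolved in DMSO, absorbance read at 492 nm. Triplicate runs; IC50 as mean ± SD.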

Staphylococcus aureus [14] = experiment: Antibacterial activity against methicillin-sensitive Staphylococcus aureus by broth liquid microdilution method; type: functional; how it was run: as §1
[15] = Stability in human liver microsomes assessed as parent compound remaining at 1.5 uM pretreated for 5 mins followed by NADPH addition measured after 45 mins by LC-MS analysis; type: ADME, microsome; conditions: read-out: Stability; how it was run: as §2

SMILES	MIC (Staphylococcus aureus [1]) [µg/mL]	MIC (Staphylococcus aureus [2]) [µg/mL]	inhibition at 1 h, 30 µM [3] [%]	CLint scaled at 1.5 µM [4] [mL/min/kg]	MIC50 (Staphylococcus aureus [5]) [µg/mL]	MIC90 (Staphylococcus aureus [5]) [µg/mL]	MIC (Enterococcus faecium [7]) [µg/mL]	MIC50 (Enterococcus faecium [7]) [µg/mL]	MIC90 (Enterococcus faecium [7]) [µg/mL]	MIC (Enterococcus faecalis [9]) [µg/mL]	MIC50 (Enterococcus faecalis [9]) [µg/mL]	MIC90 (Enterococcus faecalis [9]) [µg/mL]	MIC (Enterococcus faecalis [10]) [µg/mL]	MIC (Enterococcus faecium [12]) [µg/mL]	MIC (Staphylococcus aureus [13]) [µg/mL]	MIC50 (Staphylococcus aureus [13]) [µg/mL]	MIC90 (Staphylococcus aureus [13]) [µg/mL]	IC50 (HepG2) [µM]	MIC (Staphylococcus aureus [14]) [µg/mL]	remaining at 0.75 h, 1.5 µM [15] [%]	further results
CC(=O)NC[C@H]1CN(c2ccc(-c3ccc(/C=N/N4CCN(C)CC4)cc3)c(F)c2)C(=O)O1	0.0675 (≈ 0.149 µM)	0.0675 (≈ 0.149 µM)	71	23.9	0.0625 (≈ 0.138 µM)	0.125 (≈ 0.276 µM)	0.0625 to 0.5 (≈ 0.138 to 1.1 µM)	0.25 (≈ 0.551 µM)	0.5 (≈ 1.1 µM)	0.0625 to 0.25 (≈ 0.138 to 0.551 µM)	0.125 (≈ 0.276 µM)	0.125 (≈ 0.276 µM)	0.0675 (≈ 0.149 µM)	0.0675 (≈ 0.149 µM)	0.0625 to 0.25 (≈ 0.138 to 0.551 µM)	0.0625 (≈ 0.138 µM)	0.125 (≈ 0.276 µM)	0.82	0.0675 (≈ 0.149 µM)	64.7	Ratio (Staphylococcus aureus [6]): 15 - 30; Ratio (Staphylococcus aureus [8]): 15 - 30; half-life at 1.5 µM [11]: 1.21 h
CC(=O)NC[C@H]1CN(c2ccc(N3CCOCC3)c(F)c2)C(=O)O1 [LINEZOLID]	1 (≈ 2.96 µM)	1 (≈ 2.96 µM)	74		2 (≈ 5.93 µM)	4 (≈ 11.9 µM)	1 to 4 (≈ 2.96 to 11.9 µM)	2 (≈ 5.93 µM)	4 (≈ 11.9 µM)	> 16	> 16	> 16	> 16	2 (≈ 5.93 µM)	1 to 2 (≈ 2.96 to 5.93 µM)	2 (≈ 5.93 µM)	2 (≈ 5.93 µM)	> 25	1 (≈ 2.96 µM)	104	MIC (Staphylococcus aureus [5]): 1 to 4 µg/mL (≈ 2.96 to 11.9 µM)
CC(=O)NC[C@H]1CN(c2ccc(-c3ccc(/C=N/N4CC[S+]([O-])CC4)cc3)c(F)c2)C(=O)O1	0.0675 (≈ 0.143 µM)	0.0675 (≈ 0.143 µM)	88		0.125 (≈ 0.265 µM)	0.25 (≈ 0.529 µM)	0.0625 to 0.5 (≈ 0.132 to 1.06 µM)	0.125 (≈ 0.265 µM)	0.5 (≈ 1.06 µM)	0.0625 to 0.25 (≈ 0.132 to 0.529 µM)	0.125 (≈ 0.265 µM)	0.5 (≈ 1.06 µM)	0.0675 (≈ 0.143 µM)	0.0675 (≈ 0.143 µM)	0.0625 to 0.25 (≈ 0.132 to 0.529 µM)	0.125 (≈ 0.265 µM)	0.25 (≈ 0.529 µM)		0.0675 (≈ 0.143 µM)		Ratio (Staphylococcus aureus [6]): 15 - 30; Ratio (Staphylococcus aureus [8]): 15 - 30
CC(=O)NC[C@H]1CN(c2ccc(-c3ccc(/C=N/N4CCN(C(=O)CO)CC4)cc3)c(F)c2)C(=O)O1	0.0675 (≈ 0.136 µM)	0.0675 (≈ 0.136 µM)	80	2.62	0.0625 (≈ 0.126 µM)	0.125 (≈ 0.251 µM)	0.0625 to 0.5 (≈ 0.126 to 1 µM)	0.125 (≈ 0.251 µM)	0.25 (≈ 0.502 µM)	0.0625 to 0.125 (≈ 0.126 to 0.251 µM)	0.125 (≈ 0.251 µM)	0.25 (≈ 0.502 µM)	0.0675 (≈ 0.136 µM)	0.0675 (≈ 0.136 µM)	0.0625 to 0.125 (≈ 0.126 to 0.251 µM)	0.0625 (≈ 0.126 µM)	0.125 (≈ 0.251 µM)	4.66	0.0675 (≈ 0.136 µM)	93.9	half-life at 1.5 µM [11]: 11.1 h
